Source: PubChem BioAssay (several laboratories)
MBD2 DNA inh = blocks human MBD2 binding to methylated DNA; TR-FRET, MBD2 binding to methylated oligonucleotide; inhibition, % at 4.4 µM; 370,000 tested, 0.31% active; in the data active = inhibition above about 13%
UHRF1 MBD2 ctr = blocks human UHRF1 binding to methylated DNA; Q96T88; UHRF1 binding to methylated oligo, TR-FRET; inhibition, % at 4.4 µM; 370,000 tested, 0.75% active; AID 687016; in the data active = inhibition above about 21%;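 also: UHRF1 SRA domain binding a hemimethylated CpG hairpin DNA probe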
Target sequence (Q96T88 whole entry, looked up, the tested form may be a part): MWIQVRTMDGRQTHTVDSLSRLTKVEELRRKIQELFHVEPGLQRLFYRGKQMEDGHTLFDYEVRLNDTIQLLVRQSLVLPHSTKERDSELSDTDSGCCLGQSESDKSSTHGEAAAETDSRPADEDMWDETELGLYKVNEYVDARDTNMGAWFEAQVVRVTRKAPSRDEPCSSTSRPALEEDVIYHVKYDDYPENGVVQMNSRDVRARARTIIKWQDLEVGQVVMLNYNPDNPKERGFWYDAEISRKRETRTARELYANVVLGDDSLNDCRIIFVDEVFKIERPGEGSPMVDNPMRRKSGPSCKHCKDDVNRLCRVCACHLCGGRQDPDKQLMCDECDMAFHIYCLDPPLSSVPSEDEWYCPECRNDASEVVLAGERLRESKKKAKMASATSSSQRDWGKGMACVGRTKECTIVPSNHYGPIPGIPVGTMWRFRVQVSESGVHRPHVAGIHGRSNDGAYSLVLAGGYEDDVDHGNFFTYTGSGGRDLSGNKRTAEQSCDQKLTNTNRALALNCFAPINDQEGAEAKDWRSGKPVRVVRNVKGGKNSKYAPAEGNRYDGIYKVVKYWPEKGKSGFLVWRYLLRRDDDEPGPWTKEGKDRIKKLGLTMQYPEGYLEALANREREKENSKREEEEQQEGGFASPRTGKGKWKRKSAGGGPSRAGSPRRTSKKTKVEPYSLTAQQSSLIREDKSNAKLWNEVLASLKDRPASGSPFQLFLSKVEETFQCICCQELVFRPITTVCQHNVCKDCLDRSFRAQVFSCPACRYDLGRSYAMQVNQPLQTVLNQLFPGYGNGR
rCAG RNA binder = r(CAG) repeat RNA binding. AID 651821. 370,000 tested, 1.3% active. TO-PRO-1 dye displacement fluorescence. inhibition, % at 3 µM;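 active = inhibition above the plate cutoff, the mean of all test compounds on that plate plus 3 SD, cut at about 35% in these data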;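 also: higher means more dye released from RNA so lower well fluorescence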
ATG4B inhibitor = blocks human ATG4B protease cleavage of LC3 substrate; ATG4B cleavage of LC3-PLA2, NBD-HPC fluorescence, 1 h; inhibition, % at 8.33 µM; 340,000 tested, 0.51% active; AID 504462; in the data active = inhibition above about 40%
LEDGF integ inh = blocks HIV-1 LEDGF/p75-dependent DNA integration; TR-FRET IN-LEDGF/p75 DNA integration, Eu/Cy5; inhibition, % at 3.7 µM; 370,000 tested, 0.64% active; AID 743269;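 active = inhibition above the screen-wide mean plus 3 SD, cut at about 13% in these data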;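 also: signal is the Cy5 over europium emission ratio at 671 and 618 nm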
CSN deneddyl inh = blocks human CSN-mediated cullin deneddylation. Q92905. Purified CSN, SCF-Nedd8-OG deneddylation, fluorescence polarization. inhibition, % at 12.5 µM. 360,000 tested, 0.38% active. AID 651999;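 active = pattern-corrected inhibition above about 35%, with an unprinted fluorescence ratio check between 0.5 and 1.5, limit read from the data, passing the limit was not always enough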
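assay system = purified human Csn5 enzyme expressed in HEK293T cells | amount = 0.24 nM enzyme | buffer or medium = Tris/NaCl/DTT buffer, pH 7.5 | reagent = 10 nM SCFSkp2-Nedd8OG | compound = one concentration, 12.5 µM, 0.25% DMSO | times = 90 min reaction at room temperature | signal = FP | read-out basis = % inhibition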
A number is an active result; – = inactive; · = no result shown. Sampled rows, rich in hits. Any-hit rate of the full collection: about 3.1%.

SMILES	MBD2 DNA inh	UHRF1 MBD2 ctr	rCAG RNA binder	ATG4B inhibitor	LEDGF integ inh	CSN deneddyl inh
Cc1ccc(Cn2cc(CN3[C@H](Cc4ccccc4)COc4cc(Br)ccc4S3(=O)=O)nn2)cc1	–	–	–	·	–	·
CNc1ccccc1/C(O)=C(\C#N)C(=O)NCc1cccs1	–	–	–	·	–	·
Cc1ccc(NC(=O)CN2C(=O)N/C(=C/c3cc(C)n(-c4cccc(C(=O)O)c4)c3C)C2=O)cc1	–	37	71	–	26	–
Cc1ccc(C)c2[nH]c(=O)c(CN(Cc3ccc4c(c3)OCO4)Cc3nnnn3Cc3ccco3)cc12	–	–	–	–	17.6	–
C[C@H]1CN([C@@H](C)CO)S(=O)(=O)c2ccc(Br)cc2O[C@H]1CN(C)C(=O)c1cccnc1	–	24	–	·	–	–
O=C(Nc1ccc(F)cc1)OCc1cn(Cc2c(F)cccc2F)nn1	–	–	–	·	–	·
CCCCc1ccc(-c2csc(/C(C#N)=C/c3ccc(C)o3)n2)cc1	–	–	–	–	–	40.8
CC(C)N1CCCCC(NC(=O)c2ccc(F)c(F)c2)C1=O (stereo unspecified)	–	–	–	·	–	·
COc1ccc(C(C(=O)N(C)C2CCCC2)N(Cc2ccc(F)cc2)C(=O)c2cc(C)on2)cc1OC (stereo unspecified)	–	–	–	·	–	·
N#Cc1ccc(/C=C/C(=O)c2ccc3c(c2)OCO3)cc1	–	26	–	–	–	–
O=C(CCl)N1CCN(CC(=O)N2CCCC2)CC1	–	21	–	–	–	–
Cc1ccc(C(C)C)cc1S(=O)(=O)Nc1ccncc1	–	28	–	–	–	–
COC(=O)c1cc2c(c3c4cc(F)ccc4n(S(=O)(=O)c4cccc(C)c4)c13)C(=O)N(C)C2	–	–	–	·	–	·
Cc1cccc(N2CC(C(=O)Nc3ccc(S(=O)(=O)N4CCOCC4)cc3)CC2=O)c1C (stereo unspecified)	–	–	–	–	–	–
Cc1occc1-c1nnc(SCC(=O)N2CCCc3ccccc32)n1Cc1ccco1	–	22	–	–	–	–
C#CCN1C(=O)S/C(=C\c2cc3c(cc2OC)OCO3)C1=O	–	–	–	–	–	50.1
CCCOc1cccc(C(=O)NCCCNC(=O)c2ccccn2)c1	–	48	–	–	–	–
Cc1ccc(NC(=O)CN2C(=O)N/C(=C\c3cccn3-c3cccc(C(=O)O)c3)C2=O)cc1	·	·	·	–	·	–
COc1c(C)cccc1C(=O)Nc1ccc(N2CCN(C(=O)c3ccccc3C)CC2)cc1	–	27	–	–	–	–
CC(C)(C)N1Cc2nnn(CC3CCCCC3)c2-c2ccccc2S1(=O)=O	–	–	–	·	–	·
COCCNC(=O)CN(C(=O)Cn1nnc2ccccc21)c1ccc(F)c(Cl)c1	–	81	–	–	–	–
C[C@H](CO)N1C[C@H](C)[C@@H](CN(C)C(=O)Nc2ccccc2)Oc2ncc(C#CC3CCCCC3)cc2C1=O	–	22	–	·	–	–
COC(=O)c1c(C)[nH]c(O)c1C=Nc1ccc(C(C)C)cc1	–	–	–	–	–	53.2
CCC1(C(=O)c2ccc(Cl)cc2)C2c3ccccc3OC(=O)C21C(=O)Nc1ccccc1 (stereo unspecified)	–	–	40.2	–	–	–
C[C@@H]1CN([C@H](C)CO)S(=O)(=O)c2ccc(Br)cc2O[C@@H]1CN(C)Cc1ccc(-c2ccccc2)cc1	–	21	–	·	–	–
SMILES	MBD2 DNA inh	UHRF1 MBD2 ctr	rCAG RNA binder	ATG4B inhibitor	LEDGF integ inh	CSN deneddyl inh
FC(F)(F)c1ccccc1Cc1c(-c2cccc(Br)c2)nc2ccc(Br)cn12	–	–	–	·	–	–
Cc1cc(=O)oc2cc(NC(=O)COc3ccccc3[N+](=O)[O-])ccc12	–	–	–	–	–	71
O=C(Nc1nc2ncccn2c1-c1ccc(C(F)(F)F)cc1)c1ccccc1	–	–	–	·	–	·
COC(=O)[C@]12C[C@H](CC(=O)NCC3CCCCC3)C(=O)N(Cc3ccc4c(c3)OCO4)C1=C[C@H](C(C)(C)C)O[C@@H]2C	–	23	–	·	–	·
CCCCCCCCNS(=O)(=O)CCNCCc1ccccc1	–	–	–	–	–	–
COc1cc(CNCCc2ccccc2)ccc1OCC(=O)NC(C)(C)C	–	–	–	–	–	106
Cc1cccc(N2CCN(C(=O)c3cc(S(=O)(=O)N(C)C)ccc3Cl)CC2)c1C	–	–	·	·	–	·
O=C1CCC[C@H]2C[C@H](NCc3ccc(Br)cc3)CC[C@]23CCCN13	–	–	·	·	–	·
CCCCN(CC)CCCNC(=O)c1cc2c(-c3ccc(OC)c(OC)c3)nn(C)c2s1	–	24	–	–	–	–
C[C@@H]1CN([C@@H](C)CO)S(=O)(=O)c2ccc(Br)cc2O[C@H]1CN(C)C(=O)c1ccncc1	–	–	–	·	–	–
C=CC[C@@H]1NN2C(=O)[C@@H](CCCC)[C@@H]3c4cc5ccccc5cc4C=NN3[C@@H]2c2cc3ccccc3cc21	–	–	–	·	–	·
Cn1cccc1CC(=O)NN=Cc1cccc(F)c1	–	–	–	·	–	·
Cc1ccc(C2CCC3(CCC(=O)N3CCOC(=O)Nc3ccc(F)cc3)CC2)cc1 (stereo unspecified)	–	–	–	·	–	·
CCOc1cc(C(=O)NC)cc(Br)c1OCc1ccccc1	–	48.4	–	–	–	–
COc1ccc(NC(=O)c2ccccc2NC(=O)c2ccccc2)cc1	–	–	–	–	–	–
Cc1noc(NS(=O)(=O)c2ccc(NC(=O)COc3ccc(C#N)cc3)cc2)c1C	–	–	–	–	–	–
C=CCN1C(=O)[C@@H](CC(=O)NCc2cccc(C(F)(F)F)c2)[C@]2(C(=O)OCC)CCCCC/C=C/12	–	–	–	·	–	·
COc1ccc(S(=O)(=O)N2CCOCC2)cc1NS(=O)(=O)/C=C/c1ccccc1	–	–	–	–	–	–
Cc1oc2c(cc(NS(=O)(=O)c3ccc(F)cc3)c3ccccc32)c1C(=O)O	–	–	–	–	–	–
CSCCC(NC(=O)c1ccc(C(C)(C)C)cc1)C(=O)OCC(=O)N1CCCC1=O (stereo unspecified)	–	–	–	–	–	67
COc1cccc(NC(=O)C2CCCN2C(=O)Nc2cccc3c2OCO3)c1 (stereo unspecified)	–	–	–	·	–	·
Cc1c(C(=O)N(C)C)c2cc(Cl)ccc2n1O	–	–	–	–	–	–
COC(=O)[C@]12C[C@H](CC(=O)NCC3CCCCC3)C(=O)N(CCc3ccc(OC)c(OC)c3)C1=C[C@H](C(C)(C)C)O[C@@H]2C	–	23	–	·	–	·
CC1(C(=O)NS(=O)(=O)c2ccccc2)CCN1C(=O)CC(c1ccccc1)c1ccccc1 (stereo unspecified)	–	–	–	·	–	–
Nn1c(SCc2ccc([N+](=O)[O-])cc2)nnc1-c1cc(-c2ccccc2)n[nH]1	–	–	–	·	–	·
COC(=O)c1c(NC(C)=O)sc2c1CCCCC2	–	–	–	–	–	104.3
Cc1ccc(OCC(=O)Nc2ccc(S(=O)(=O)Nc3cc(C)nc(C)n3)cc2)c(C)c1	–	–	–	–	–	–
COC(=O)[C@@H]1CCCN1Cc1nc(Cc2ccccc2F)no1	–	–	–	–	–	–
Cc1ccc(C(=O)NNC(=O)C(C)Sc2nc(N)cc(N)n2)cc1 (stereo unspecified)	–	21	–	–	–	–
